Data set [1] in a line: Cytotoxicity against human Raji cells assessed as cell viability at 1000 molar ratio. Conditions: read-out: Activity. The format is cell-based. Summed up:
(§1)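 Raji cells were treated with 32 pmol TPA to induce EBV early antigen activation. The test agent was added at 10, 100, 500 or 1000 mol ratio relative to TPA, and Raji cell viability was measured alongside EA activation.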

A short description of data set [2]: Cytotoxicity against human Raji cells assessed as cell viability at 500 molar ratio. The format is cell-based. To be noted: read-out: Activity. Summed up:
as §1

The subject of data set [3] is Raji. As to the kind of experiment: Inhibition of TPA-induced EBV-early antigen activation in human Raji cells at 500 molar ratio relative to TPA. Conditions: human gammaherpesvirus 4. Details: scale not given: the % may be the effect or the level left. In kind it is cell-based.
A short description of data set [4]: Cytotoxicity against human Raji cells assessed as cell viability at 100 molar ratio. The format is cell-based. Conditions: read-out: Activity. Summed up: as §1
Data set [5] concerns Raji. As to the kind of experiment: Inhibition of TPA-induced EBV-early antigen activation in human Raji cells at 1000 molar ratio relative to TPA. Details: scale not given: the % may be the effect or the level left. In kind it is cell-based. To be noted: human gammaherpesvirus 4.
The nature of data set [6]: Inhibition of TPA-induced EBV-early antigen activation in human Raji cells relative to TPA. In kind it is cell-based, human gammaherpesvirus 4.
The next data set concerns Mus musculus. As to the kind of experiment: Antiinflammatory activity against TPA-induced ear edema in mouse. The format is functional. The method, boiled down:
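Specific-pathogen-free female ICR mice were housed five per cage at 24 ± 2 °C. Inflammation was induced on the ear with TPA at 1 µg/ear, and the test agent was applied per ear. Ear edema inhibition was expressed as ID50 in mg per ear.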

In data set [7] the test system is Raji. Description: Inhibition of TPA-induced EBV-early antigen activation in human Raji cells at 100 molar ratio relative to TPA. The format is cell-based. Details: scale not given: the % may be the effect or the level left. Conditions: human gammaherpesvirus 4.
Data set [8] is described as follows: Cytotoxicity against human Raji cells assessed as cell viability at 10 molar ratio. In kind it is cell-based. To be noted: read-out: Activity. The method, boiled down: as §1
The test system of data set [9] is Raji. As to the kind of experiment: Inhibition of TPA-induced EBV-early antigen activation in human Raji cells at 10 molar ratio relative to TPA. In kind it is cell-based. Conditions: human gammaherpesvirus 4. Details: scale not given: the % may be the effect or the level left.

As for `CCCCOC(=O)[C@H]1O[C@@H](O[C@H]2CC[C@]3(C)[C@H]4CC=C5[C@@H]6CC(C)(C)CC[C@]6(C(=O)O[C@@H]6O[C@H](CO)[C@@H](O)[C@H](O)[C@H]6O)CC[C@@]5(C)[C@]4(C)CC[C@H]3C2(C)C)[C@H](O)[C@@H](O[C@@H]2O[C@H](CO)[C@H](O)[C@H](O)[C@H]2O)[C@@H]1O`, in data set [1], the viability at 1000 molar ratio amounted to 70%. Besides, in data set [2], the viability at 500 molar ratio is greater than 80%. For the same compound, the Activity is 41.5% in the data set with Raji [3], 5.4% in the data set with Raji [5], 70.1% with Raji [7] and 100% in the data set on Raji [9]. The viability at 100 molar ratio in data set [4] was greater than 80%. Also, in data set [6], the IC50 came to 471 molar ratio. For the same compound, the ID50 in the data set with Mus musculus was found to be 0.06 mg. In addition, in data set [8], the viability at 10 molar ratio was greater than 80%.
Take `COC(=O)[C@H]1O[C@@H](O[C@H]2CC[C@]3(C)[C@H]4CC=C5[C@@H]6CC(C)(C)CC[C@]6(C(=O)O[C@@H]6O[C@H](CO)[C@@H](O)[C@H](O)[C@H]6O)CC[C@@]5(C)[C@]4(C)CC[C@H]3C2(C)C)[C@H](O)[C@@H](O[C@@H]2O[C@H](CO)[C@H](O)[C@H](O)[C@H]2O)[C@@H]1O`: the viability at 1000 molar ratio in data set [1] came to 70%. Besides, the viability at 500 molar ratio in data set [2] is greater than 80%. Besides, the Activity amounted to 52.1% in the data set on Raji [3], 14.4% with Raji [5], 74.3% with Raji [7] and 100% with Raji [9]. Besides, the viability at 100 molar ratio in [4] is greater than 80%. The compound further came in with an IC50 in data set [6] of 480 molar ratio. For the same compound, the ID50 with Mus musculus worked out at 0.1 mg. Besides, in data set [8], the viability at 10 molar ratio is greater than 80%.
As for `C[C@]12CCC(=O)C=C1CC[C@@H]1[C@@H]2[C@@H](O)C[C@@]2(C)[C@H]1CC[C@]2(O)C(=O)CO` [HYDROCORTISONE], the ID50 in the data set on Mus musculus was determined as 0.03 mg.
As for `COc1cc(-c2oc3cc(O)cc(O)c3c(=O)c2O[C@@H]2O[C@H](CO[C@@H]3O[C@@H](C)[C@H](O)[C@@H](O)[C@H]3O)[C@@H](O)[C@H](O)[C@H]2O)ccc1O` [NARCISSIN], in [1], the viability at 1000 molar ratio is 70%. For the same compound, the viability at 500 molar ratio in [2] is greater than 80%. In addition, the Activity worked out at 62.4% in the data set on Raji [3], 16.3% with Raji [5], 84.3% with Raji [7] and 100% in the data set on Raji [9]. For the same compound, the viability at 100 molar ratio in data set [4] was greater than 80%. Besides, the IC50 in data set [6] is 585 molar ratio. In addition, in data set [8], the viability at 10 molar ratio was greater than 80%.
`COc1cc(-c2oc3cc(O)cc(O)c3c(=O)c2O[C@@H]2O[C@H](CO)[C@@H](O)[C@H](O)[C@H]2O[C@@H]2O[C@@H](C)[C@H](O)[C@@H](O)[C@H]2O)ccc1O`: the viability at 1000 molar ratio in data set [1] was determined as 70%. Besides, the viability at 500 molar ratio in data set [2] is greater than 80%. The Activity worked out at 60% with Raji [3], 14.1% with Raji [5], 81.1% in the data set on Raji [7] and 100% in the data set on Raji [9]. Also, the viability at 100 molar ratio in data set [4] is greater than 80%. In data set [6], this compound returned an IC50 of 574 molar ratio. Further, the viability at 10 molar ratio in data set [8] was greater than 80%.
`CCCCOC(=O)[C@H]1O[C@@H](O[C@H]2CC[C@]3(C)[C@H]4CC=C5[C@@H]6CC(C)(C)CC[C@]6(C(=O)O[C@@H]6O[C@H](CO)[C@@H](O)[C@H](O)[C@H]6O)CC[C@@]5(C)[C@]4(C)CC[C@H]3C2(C)C)[C@H](O[C@@H]2O[C@H](CO)[C@@H](O)[C@H](O)[C@H]2O)[C@@H](O[C@@H]2O[C@H](CO)[C@H](O)[C@H](O)[C@H]2O)[C@@H]1O`: in data set [1], the viability at 1000 molar ratio was found to be 70%. Moreover, the viability at 500 molar ratio in [2] was greater than 80%. The Activity amounted to 43.2% in the data set on Raji [3], 10.6% with Raji [5], 71.6% with Raji [7] and 100% in the data set on Raji [9]. Further, the viability at 100 molar ratio in [4] was greater than 80%. The compound also yielded an IC50 in data set [6] of 480 molar ratio. Moreover, the ID50 with Mus musculus came to 0.06 mg. The viability at 10 molar ratio in data set [8] is greater than 80%.
For `CC1=C(/C=C/C(C)=C/C=C/C(C)=C/C=C/C=C(C)/C=C/C=C(C)/C=C/C2=C(C)CCCC2(C)C)C(C)(C)CCC1` [BETA CAROTENE], the viability at 500 molar ratio in data set [2] was greater than 80%. The viability at 100 molar ratio in [4] is greater than 80%. Further, the Activity is 8.6% in the data set on Raji [5] and 100% in the data set with Raji [9]. This compound also came in with an IC50 in [6] of 397 molar ratio. Further, in data set [8], the viability at 10 molar ratio is greater than 80%.
Take `CC1(C)CC[C@]2(C(=O)O[C@@H]3O[C@H](CO)[C@@H](O)[C@H](O)[C@H]3O)CC[C@]3(C)C(=CC[C@@H]4[C@@]5(C)CC[C@H](O[C@@H]6O[C@H](C(=O)O)[C@@H](O)[C@H](O[C@@H]7O[C@H](CO)[C@H](O)[C@H](O)[C@H]7O)[C@H]6O[C@@H]6O[C@H](CO)[C@@H](O)[C@H](O)[C@H]6O)C(C)(C)[C@@H]5CC[C@]43C)[C@@H]2C1` [CALENDULAGYCOSIDE A]: in data set [1], the viability at 1000 molar ratio amounted to 70%. Moreover, the viability at 500 molar ratio in data set [2] was greater than 80%. For the same compound, the Activity in the data set with Raji [3] came out at 52.3%; with Raji [5], 15.8%; with Raji [7], 75.3%; in the data set with Raji [9], 75.3%. Also, in [4], the viability at 100 molar ratio is greater than 80%. Further, the IC50 in data set [6] stood at 484 molar ratio. In the data set with Mus musculus, this compound gave an ID50 of 0.32 mg. For the same compound, in data set [8], the viability at 10 molar ratio was greater than 80%.
`C[C@@H]1O[C@@H](OC[C@H]2O[C@@H](Oc3c(-c4ccc(O)c(O)c4)oc4cc(O)cc(O)c4c3=O)[C@H](O)[C@@H](O)[C@@H]2O)[C@H](O)[C@H](O)[C@H]1O` [RUTIN]: the viability at 1000 molar ratio in data set [1] was determined as 70%. In data set [2], the viability at 500 molar ratio is greater than 80%. For the same compound, the viability at 100 molar ratio in data set [4] is greater than 80%. Also, the IC50 in data set [6] is on record as 578 molar ratio. The viability at 10 molar ratio in [8] is greater than 80%. Also, the Activity in the data set with Raji [9] stood at 100%.
`CC1(C)CC[C@]2(C(=O)O[C@@H]3O[C@H](CO)[C@@H](O)[C@H](O)[C@H]3O)CC[C@]3(C)C(=CC[C@@H]4[C@@]5(C)CC[C@H](O[C@@H]6O[C@H](C(=O)O)[C@@H](O)[C@H](O[C@@H]7O[C@H](CO)[C@H](O)[C@H](O)[C@H]7O)[C@H]6O)C(C)(C)[C@@H]5CC[C@]43C)[C@@H]2C1` [CALENDULAGYCOSIDE C]: in data set [1], the viability at 1000 molar ratio is 70%. Further, in [2], the viability at 500 molar ratio is greater than 80%. The Activity was found to be 51% with Raji [3], 13.2% in the data set with Raji [5], 73.1% in the data set with Raji [7] and 100% in the data set on Raji [9]. The viability at 100 molar ratio in [4] was greater than 80%. Moreover, in [6], the IC50 is on record as 475 molar ratio. In the data set on Mus musculus, this compound displayed an ID50 of 0.2 mg. Also, the viability at 10 molar ratio in data set [8] was greater than 80%.
In the data set on Mus musculus, `COc1ccc2c(c1)c(CC(=O)O)c(C)n2C(=O)c1ccc(Cl)cc1` [INDOMETHACIN] registered an ID50 of 0.3 mg.
Regarding `O=c1c(O[C@@H]2O[C@H](CO)[C@@H](O)[C@H](O)[C@H]2O)c(-c2ccc(O)c(O)c2)oc2cc(O)cc(O)c12` [ISOQUERCETIN], the viability at 1000 molar ratio in data set [1] amounted to 70%. In addition, the viability at 500 molar ratio in data set [2] is greater than 80%. The Activity in the data set with Raji [3] was determined as 58%; with Raji [5], 14.1%; with Raji [7] it was 78.5%; in the data set with Raji [9], 100%. Further, the viability at 100 molar ratio in data set [4] is greater than 80%. Besides, the IC50 in data set [6] is on record as 570 molar ratio. Further, the viability at 10 molar ratio in data set [8] was greater than 80%.
For the compound `COC(=O)[C@H]1O[C@@H](O[C@H]2CC[C@]3(C)[C@H]4CC=C5[C@@H]6CC(C)(C)CC[C@]6(C(=O)O[C@@H]6O[C@H](CO)[C@@H](O)[C@H](O)[C@H]6O)CC[C@@]5(C)[C@]4(C)CC[C@H]3C2(C)C)[C@H](O[C@@H]2O[C@H](CO)[C@@H](O)[C@H](O)[C@H]2O)[C@@H](O[C@@H]2O[C@H](CO)[C@H](O)[C@H](O)[C@H]2O)[C@@H]1O`, the viability at 1000 molar ratio in data set [1] amounted to 70%. Further, the viability at 500 molar ratio in data set [2] is greater than 80%. For the same compound, the Activity in the data set with Raji [3] is 53.6%; in the data set on Raji [5], 16%; in the data set on Raji [7], 77.8%; in the data set on Raji [9], 100%. Further, the viability at 100 molar ratio in data set [4] is greater than 80%. In data set [6], this compound displayed an IC50 of 487 molar ratio. In the data set with Mus musculus, this compound returned an ID50 of 0.06 mg. Moreover, in data set [8], the viability at 10 molar ratio was greater than 80%.
Regarding `COc1cc(-c2oc3cc(O)cc(O)c3c(=O)c2O[C@@H]2O[C@H](CO[C@@H]3O[C@@H](C)[C@H](O)[C@@H](O)[C@H]3O)[C@@H](O)[C@H](O)[C@H]2O[C@@H]2O[C@@H](C)[C@H](O)[C@@H](O)[C@H]2O)ccc1O`, the viability at 1000 molar ratio in data set [1] came out at 70%. In [2], the viability at 500 molar ratio was greater than 80%. For the same compound, the Activity with Raji [3] turned out to be 64.8%; in the data set with Raji [5], 19.6%; in the data set on Raji [7], 86%; with Raji [9] it was 100%. For the same compound, the viability at 100 molar ratio in data set [4] was greater than 80%. This compound also displayed an IC50 in [6] of 592 molar ratio. The viability at 10 molar ratio in data set [8] is greater than 80%.

For the origin of these results see ChEMBL document CHEMBL1158122, “Anti-inflammatory, anti-tumor-promoting, and cytotoxic activities of constituents of marigold (Calendula officinalis) flowers” (J Nat Prod, 2006).
